Compounds with a hit are over-represented: about 1% of the library has one in this group of screens.
LYPLA1 counter = LYPLA1 inhibitors, primary screen, counter-screen for PME1 inhibitor project, biochemical, fluorescence polarization, FP-Rh probe ABPP | AID 2174, 2009 | hit rate 0.16% among 320,000 | inhibition, % at 5.9 µM | recombinant LYPLA1 | Acyl-protein thioesterase 1 (Homo sapiens), O75608;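 active = inhibition above the mean of all tested compounds plus 3 SD, set per campaign, cut at about 14% in these data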;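 note: inhibitors block serine hydrolase probe labeling of LYPLA1 so polarization falls; 0% = enzyme with DMSO and 100% = wells lacking LYPLA1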
LYPLA2 inh = LYPLA2 inhibitors, primary screen, counter-screen for PME1 inhibitor project, biochemical, fluorescence polarization, FP-Rh probe ABPP; hit rate 0.38% among 320,000; Acyl-protein thioesterase 2 (Homo sapiens), O95372; AID 2177, 2009; inhibition, % at 5.9 µM; recombinant LYPLA2;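 active = inhibition above the screen-wide mean plus 3 SD, limit set per campaign, cut at about 26% in these data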;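 note: 0% = LYPLA2 with DMSO and 100% = wells lacking LYPLA2 enzyme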
Target sequence (O95372 whole entry, looked up): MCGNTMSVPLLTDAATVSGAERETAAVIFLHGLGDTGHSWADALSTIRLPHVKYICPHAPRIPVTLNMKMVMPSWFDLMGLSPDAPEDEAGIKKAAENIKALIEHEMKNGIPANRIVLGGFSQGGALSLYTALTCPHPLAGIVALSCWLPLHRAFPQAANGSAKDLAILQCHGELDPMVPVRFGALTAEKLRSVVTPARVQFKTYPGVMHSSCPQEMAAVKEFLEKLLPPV
procasp3 activ = activators of human procaspase-3 D3A mutant, primary screen, biochemical, absorbance, PC-3 D3A mutant, single concentration; AID 463141, 2010; Caspase-3 (Homo sapiens), P42574; activation, % at 8.5 µM; recombinant procaspase-3 D3A, Ac-DEVD-pNA absorbance 405 nm; hit rate 0.11% among 330,000;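 active = activation above the mean of all tested compounds plus 3 SD, cut at about 21% in these data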;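 note: 0% = DMSO alone and 100% = DMSO wells spiked with extra 5 µM PC-3 D3A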
Target sequence (P42574 whole entry D9A/D28A/D175A): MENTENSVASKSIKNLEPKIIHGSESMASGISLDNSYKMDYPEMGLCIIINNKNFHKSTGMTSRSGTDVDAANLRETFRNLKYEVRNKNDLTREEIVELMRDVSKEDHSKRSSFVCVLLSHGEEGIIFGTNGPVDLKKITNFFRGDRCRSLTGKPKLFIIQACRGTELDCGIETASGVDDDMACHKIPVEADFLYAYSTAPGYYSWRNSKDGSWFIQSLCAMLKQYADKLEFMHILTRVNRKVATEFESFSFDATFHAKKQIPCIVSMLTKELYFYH
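System: Procaspase-3 D3A mutant. Medium: Zinc-free 300 mM NaCl, 50 mM HEPES, 0.01% Triton X-100. Schedule: 1 h preincubation plus 2 h reaction at 25 °C. Measured by: 405 nm absorbance of p-nitroaniline, reads at 0 and 120 min. Read-out: percent activation relative to control range.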
PREPL inh = PREPL enzyme inhibitors, primary screen, biochemical, fluorescence polarization | inhibition, % at 5.96 µM | hit rate 0.68% among 320,000 | Prolyl endopeptidase-like (Homo sapiens), Q4J6C6 | recombinant PREPL, fluorescence polarization activity-based probe; in the data active = inhibition above about 43%;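 note: 0% = enzyme with DMSO and 100% = wells lacking enzyme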
procasp7 counter = procaspase-7 activators, primary screen, counter-screen for procaspase-3 activator project, biochemical, absorbance, HTS, human; activation, % at 8.5 µM; recombinant procaspase-7, Ac-DEVD-pNA absorbance 405 nm; D23A/D198A/D206A triple mutant, cannot self-cleave; scale: DMSO 0, 5 µM enzyme 100; Caspase-7 (Homo sapiens), P55210; hit rate 0.093% among 330,000;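 active = percent activation above the screen-wide mean plus 3 SD, cut at about 25% in these data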
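System: Procaspase-7 triple mutant (PC-7 D3A); measure: % activation from two-timepoint absorbance difference, scaled to controls; times: 1 h compound preincubation, 2 h substrate cleavage, 25 °C; also added: Ac-DEVD-pNA substrate, 400 µM as added; measured by: Epi-absorbance of released pNA at 405 nm, two timepoints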
LYPLA1 conf = LYPLA1 inhibitors, retest, confirmation, counter-screen for PME1 inhibitor project, biochemical, fluorescence polarization, FP-Rh probe ABPP; inhibition, % at 5.9 µM; shares compounds with LYPLA1 counter; recombinant LYPLA1; hit rate 69% among 480; AID 2233, 2010;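 active = mean inhibition across replicates above the hit cutoff set in the primary screen, cut at about 15% in these data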;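 note: loss of FP-Rh probe labeling of LYPLA1 seen as lower polarization; 0% = LYPLA1 with DMSO and 100% = wells lacking LYPLA1 enzyme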
* = called active by the depositor; . = no result given.

SMILES | LYPLA1 counter | LYPLA2 inh | procasp3 activ | PREPL inh | procasp7 counter | LYPLA1 conf
O=c1ccc2ccc(Oc3ccc([N+](=O)[O-])cc3[N+](=O)[O-])cc2o1 | 40* | 58* | 7 | 12 | 5 | 40*
CC(NC(=O)COC(=O)c1cc(=O)c2ccccc2o1)c1ccccc1 (stereo not given) | . | . | -12 | 13 | 10 | .
Nc1ccc(N2CCOCC2)c2nonc12 | 70* | 70* | -20 | 10 | -32 | 1
COCCCC1CCN(C(=O)CCc2nnc(CCCCc3ccccc3)o2)CC1 | 17* | 8 | -3 | 19 | -10 | 17*
Cc1ncc(CO)c(/C=N/Nc2ccc(C(F)(F)F)cn2)c1O | -1 | 2 | -7 | 6 | 8 | .
CC1=NN(c2ccccc2)C(=O)/C1=C/c1c(O)n(-c2ccc(F)c(Cl)c2)[nH]c1=O | 26* | 14 | -14 | 31 | -20 | 14
COc1ccc(/C=C2/SC(=S)N(CCCC(=O)Nc3ccccc3C(=O)O)C2=O)cc1 | 20* | 22 | -5 | 1 | -9 | 19*
Cc1noc(C)c1C(=O)OCC(=O)Nc1cccc(S(N)(=O)=O)c1 | 3 | 2 | 9 | -1 | -2 | .
COc1cccc(C2C(C(N)=O)=C(C)Nc3nc(-c4ccccc4Cl)nn32)c1 (stereo not given) | -5 | -4 | 5 | 14 | 3 | .
CCC[C@@H](CN1CCC[C@H]1CN1C(N)=NC[C@@H]1Cc1ccccc1)N1C[C@@H](Cc2ccccc2)N(CCc2ccc(Cl)c(Cl)c2)C1=N | . | . | 1 | 32 | 3 | .
Cc1ccc(NC(=O)Cn2c([N+](=O)[O-])cnc2C)cc1 | -2 | 12 | -4 | -3 | 11 | .
COc1ccc(NC(=O)C2CCC(CNc3c(N4CCC(C)CC4)c(=O)c3=O)CC2)cc1OC (stereo not given) | 24* | 6 | -5 | 4 | -7 | 26*
CCn1c2ccccc2c2nnc(SCc3ccc(C(=O)OC)o3)nc21 | 15* | 5 | -2 | 13 | 2 | 22*
CCCONC(=O)Nc1ccccc1[N+](=O)[O-] | 3 | 4 | -3 | -6 | -16 | .
CCOC(=O)c1c(C)[nH]c(C(=O)OCC(=O)NC(C)(C)C)c1C | 0 | -2 | 17 | -3 | 2 | .
Cc1ccc(Cl)cc1NC(=O)CN1C(=O)COc2ccc(S(=O)(=O)N3CCOCC3)cc21 | 1 | 6 | -2 | -1 | -3 | .
Cc1ccccc1C(=O)N1CCN(c2ccc(NC(=S)NC(=O)c3ccco3)cc2)CC1 | -3 | 8 | 4 | 14 | -13 | .
CCOc1ccc2noc3c2c1C(=O)c1ccccc1-3 | 20* | 24 | -5 | 23 | -8 | 12
OC(CCc1ccncc1)COc1ccccc1 (stereo not given) | 2 | -2 | -4 | 1 | -6 | .
Cc1cc2nc(C3CCN(Cc4nnnn4Cc4cccs4)CC3)[nH]c2cc1C | 4 | 5 | 7 | 12 | -8 | .
Cc1ccc(C2(COC(=O)C(C)C)CO2)c(OC(=O)C(C)C)c1 (stereo not given) | 29* | 4 | 4 | 13 | -4 | 1
N#Cc1c(NC(=S)NC(=O)c2ccccc2)sc2c1CCC2 | -3 | 1 | -21 | -2 | -39 | .
COC(=O)CCCC(=O)N1CCCC(C(=O)c2ccc(-c3ccccc3)cc2)C1 (stereo not given) | 21* | 3 | -5 | 0 | 0 | 29*
CCN(C[C@H]1N[C@@](CC)(C(=O)OC)[C@H]2C(=O)N(C)C(=O)[C@@H]12)S(=O)(=O)c1ccc(C(C)(C)C)cc1 | . | . | -2 | 6 | 11 | .
COc1cc(OC)c(OC)cc1/C=C1\Oc2cc(OCC(=O)N3Cc4ccccc4C[C@H]3C(=O)O)ccc2C1=O | 25* | -6 | 0 | 29 | -17 | 22*
CCC1CCCCN1CCCNC(=O)c1ccc(/C=C2/Sc3ccccc3NC2=O)cc1 (stereo not given) | -1 | 0 | -10 | -7 | -4 | .

Bioassay records from PubChem BioAssay.
